From ChEMBL document CHEMBL1135816, “6-Aryl-1,4-dihydro-benzo[d][1,3]oxazin- 2-ones: a novel class of potent, selective, and orally active nonsteroidal progesterone receptor antagonists” (J Med Chem, 2002)

Key:
[1] = molecular target: T1, Mineralocorticoid receptor (Homo sapiens, UniProt P08235); assay: Antagonist activity against the Mineralocorticoid Receptor (MR); assay type: functional
T1 sequence (P08235 whole entry): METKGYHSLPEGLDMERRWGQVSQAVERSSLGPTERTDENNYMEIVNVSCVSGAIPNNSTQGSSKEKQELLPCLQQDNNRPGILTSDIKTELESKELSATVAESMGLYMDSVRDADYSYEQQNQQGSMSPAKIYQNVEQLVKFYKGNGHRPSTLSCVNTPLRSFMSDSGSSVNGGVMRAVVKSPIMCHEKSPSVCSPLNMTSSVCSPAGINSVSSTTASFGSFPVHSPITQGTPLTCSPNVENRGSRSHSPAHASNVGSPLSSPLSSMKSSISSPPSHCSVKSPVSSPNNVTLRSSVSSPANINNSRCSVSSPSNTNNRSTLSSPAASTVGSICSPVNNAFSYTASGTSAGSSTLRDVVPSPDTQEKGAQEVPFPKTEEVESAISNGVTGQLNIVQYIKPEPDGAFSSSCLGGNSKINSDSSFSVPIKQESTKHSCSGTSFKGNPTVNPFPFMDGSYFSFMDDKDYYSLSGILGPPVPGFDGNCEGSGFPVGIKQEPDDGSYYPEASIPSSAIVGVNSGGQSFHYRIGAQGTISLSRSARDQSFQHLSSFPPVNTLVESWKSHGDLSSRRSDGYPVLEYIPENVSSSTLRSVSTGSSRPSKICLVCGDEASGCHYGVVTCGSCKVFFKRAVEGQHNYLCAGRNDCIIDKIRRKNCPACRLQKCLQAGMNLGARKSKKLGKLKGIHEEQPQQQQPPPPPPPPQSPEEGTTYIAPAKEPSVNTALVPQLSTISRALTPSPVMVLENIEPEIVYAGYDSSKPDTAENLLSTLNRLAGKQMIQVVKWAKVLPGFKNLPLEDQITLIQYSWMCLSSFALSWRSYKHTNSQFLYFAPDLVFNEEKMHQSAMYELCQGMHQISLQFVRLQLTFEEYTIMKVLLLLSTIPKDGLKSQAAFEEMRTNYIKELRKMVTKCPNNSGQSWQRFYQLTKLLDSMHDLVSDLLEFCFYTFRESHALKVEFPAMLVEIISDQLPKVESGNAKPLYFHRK

[2] = molecular target: T2, Progesterone receptor (Homo sapiens, UniProt P06401); assay: Antagonist activity against progesterone receptor (PR) in an assay using PRE-luciferase plasmid co-transfected CV-1 cells; assay type: functional, cell-based
T2 sequence (P06401 whole entry): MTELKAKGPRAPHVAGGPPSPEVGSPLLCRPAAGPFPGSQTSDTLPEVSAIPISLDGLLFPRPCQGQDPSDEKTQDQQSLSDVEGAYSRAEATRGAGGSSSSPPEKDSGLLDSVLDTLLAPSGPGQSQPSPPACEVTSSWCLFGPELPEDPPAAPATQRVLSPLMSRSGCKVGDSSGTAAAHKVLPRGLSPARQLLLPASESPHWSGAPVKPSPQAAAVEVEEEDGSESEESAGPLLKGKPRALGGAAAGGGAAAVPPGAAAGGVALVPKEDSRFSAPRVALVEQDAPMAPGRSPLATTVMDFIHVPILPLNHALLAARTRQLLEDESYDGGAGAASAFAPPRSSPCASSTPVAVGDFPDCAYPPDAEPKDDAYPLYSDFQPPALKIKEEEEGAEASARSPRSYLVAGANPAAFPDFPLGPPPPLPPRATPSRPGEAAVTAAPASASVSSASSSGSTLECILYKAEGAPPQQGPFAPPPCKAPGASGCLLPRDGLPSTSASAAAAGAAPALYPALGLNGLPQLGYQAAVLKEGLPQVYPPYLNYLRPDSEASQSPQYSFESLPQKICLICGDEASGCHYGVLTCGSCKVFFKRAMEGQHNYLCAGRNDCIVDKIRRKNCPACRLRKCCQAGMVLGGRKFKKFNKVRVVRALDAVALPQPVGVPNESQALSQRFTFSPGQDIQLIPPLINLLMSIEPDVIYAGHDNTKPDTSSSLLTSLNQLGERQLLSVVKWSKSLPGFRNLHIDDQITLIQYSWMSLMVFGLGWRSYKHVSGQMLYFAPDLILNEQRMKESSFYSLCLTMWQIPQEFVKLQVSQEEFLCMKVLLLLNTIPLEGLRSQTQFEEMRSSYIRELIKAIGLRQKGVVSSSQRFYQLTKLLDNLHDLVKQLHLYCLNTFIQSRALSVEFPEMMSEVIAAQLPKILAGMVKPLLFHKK
Method in brief: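 CV-1 cells cotransfected with hPR and PRE-luciferase plasmids, luciferase read-out; IC50 averaged from at least duplicate determinations.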

[3] = molecular target: T2, Progesterone receptor; assay: Antagonist activity against the Progesterone Receptor (PR); assay type: functional
Method in brief: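 Antagonism run in CV-1 cells co-transfected with hPR and PRE-luciferase plasmids, with luciferase read-out; IC50 taken as the mean of at least duplicate determinations.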

[4] = molecular target: T3, Progesterone receptor (Rattus norvegicus) (UniProt Q63449); assay: Inhibitory activity against progesterone receptor (PR) in ovariectomized mature female rat decidualization model; assay type: functional
T3 sequence (whole entry): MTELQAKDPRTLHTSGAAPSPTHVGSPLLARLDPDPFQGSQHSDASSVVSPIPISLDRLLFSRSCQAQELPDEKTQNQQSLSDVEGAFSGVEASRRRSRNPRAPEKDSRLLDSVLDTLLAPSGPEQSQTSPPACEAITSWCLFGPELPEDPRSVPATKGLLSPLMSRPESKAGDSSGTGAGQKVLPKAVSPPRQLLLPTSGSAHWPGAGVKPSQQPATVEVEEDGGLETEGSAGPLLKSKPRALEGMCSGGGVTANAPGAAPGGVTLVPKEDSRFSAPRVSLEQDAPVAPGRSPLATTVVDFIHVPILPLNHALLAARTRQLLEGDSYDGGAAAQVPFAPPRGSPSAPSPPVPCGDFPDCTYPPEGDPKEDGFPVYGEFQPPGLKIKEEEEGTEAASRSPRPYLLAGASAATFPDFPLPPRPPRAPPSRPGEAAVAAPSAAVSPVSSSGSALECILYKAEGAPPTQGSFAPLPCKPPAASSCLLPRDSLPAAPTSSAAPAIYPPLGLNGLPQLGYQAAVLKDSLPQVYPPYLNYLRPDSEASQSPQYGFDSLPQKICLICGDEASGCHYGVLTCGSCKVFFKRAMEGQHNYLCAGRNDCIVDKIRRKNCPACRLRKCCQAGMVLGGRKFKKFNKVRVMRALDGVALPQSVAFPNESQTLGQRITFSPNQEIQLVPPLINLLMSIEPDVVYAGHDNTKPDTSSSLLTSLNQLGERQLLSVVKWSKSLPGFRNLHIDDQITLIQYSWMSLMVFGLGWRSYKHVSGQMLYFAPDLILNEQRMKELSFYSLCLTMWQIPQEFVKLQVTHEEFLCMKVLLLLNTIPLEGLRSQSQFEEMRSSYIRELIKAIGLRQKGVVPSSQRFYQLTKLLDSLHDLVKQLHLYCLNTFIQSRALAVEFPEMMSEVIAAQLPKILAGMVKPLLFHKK
Method in brief: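 Ovariectomized mature rats dosed orally for 7 days, with progesterone 5.6 mg/kg SC given alongside; vehicle-only controls. Decidual response (D/C) measured 24 h after the final treatment, seven animals per point. ED50 averaged from at least duplicate determinations.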

SMILES	IC50 [1] [nM]	IC50 [2] [nM]	IC50 [3] [nM]	ED50 [4] [mg/kg]
CC1(C)OC(=O)Nc2ccc(-c3cc(F)cc(C#N)c3)cc21	2370	15.9	15.9	0.3
CC1(C)OC(=O)Nc2ccc(-c3ccc(F)c(Cl)c3)cc21	2490			1
CC1(C)OC(=O)Nc2ccc(-c3csc(C#N)c3)cc21	1390	6.7	6.7	1.7
CC1(C)OC(=O)Nc2ccc(-c3coc(C#N)c3)cc21	> 10000	40.2	40.2	0.9
